We go through 21 compounds from ChEMBL document CHEMBL2346593, “Novel adamantyl cannabinoids as CB1 receptor probes” (J Med Chem, 2013).

Active and inactive are the calls of the source.

For test [1], the target named is Cannabinoid receptor 2 (Homo sapiens, UniProt P34972). Put plainly: Displacement of [3H]CP-55940 from human CB2 receptor expressed in HEK293 cell membrane by competitive binding assay. In kind it is cell membranes. The method, boiled down:
(§1)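 Competition-equilibrium binding against [3H]CP-55,940 in rat brain membranes (CB1), mouse spleen membranes (mCB2), or membranes of HEK293 cells expressing hCB2. IC50 was obtained by nonlinear regression and converted to Ki. Ki is the mean of three independent experiments, each run in duplicate.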
(In general: In a radioligand displacement assay an active substance lowers the binding of a labelled ligand.)

Test [2] is described as follows: Selectivity ratio of Ki for mouse CB2 receptor to Ki for rat CB1 receptor.
A short description of test [3]: Selectivity ratio of Ki for human CB2 receptor to Ki for rat CB1 receptor.
The target in test [4] is Cannabinoid receptor 2 (Mus musculus, UniProt P47936). Put plainly: Displacement of [3H]CP-55940 from mouse CB2 receptor expressed in mouse spleen membrane by competitive binding assay. In kind it is cell membranes. The method, boiled down: as §1
Test [5] deals with Cannabinoid receptor 1 (Rattus norvegicus, UniProt P20272). Put plainly: Displacement of [3H]CP-55940 from rat CB1 receptor expressed in rat brain membrane by competitive binding assay. In kind it is cell membranes.
Test [6] has as its system Rattus norvegicus. Put plainly: Antinociceptive activity in Sprague-Dawley rat assessed as increase in tail-flick latency period at 0.1 to 10 mg/kg, sc after 6 hrs by tail-flick test. In kind it is functional, organism-based. The method, boiled down: (§2)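 Female Sprague-Dawley rats (235–350 g; n = 5–7/group), retested at least 7 days apart. Compound was dissolved in 20% ethanol/20% emulphor/60% saline, diluted with saline, and given sc at 1.0 mL/kg. Radiant-heat tail-flick latency was measured over 6 h with a 6 s cutoff. %MPE = 100 × (test − baseline)/(6 − baseline). Dose-effect curves used each rat's maximum effect.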

For test [7], the system named is Rattus norvegicus. Put plainly: Antinociceptive activity in Sprague-Dawley rat assessed as increase in tail-flick latency period at 0.1 to 10 mg/kg, sc after 60 to 120 mins by tail-flick test. In kind it is functional, organism-based. The method, boiled down:
as §2
A general note: Thermal pain tests record how soon the animal reacts.

Test [8] relates to Rattus norvegicus. Put plainly: Hypothermic effect in Sprague-Dawley rat assessed as decrease in core body temperature at 10 mg/kg. In kind it is functional. The method, boiled down:
(§3)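 Female Sprague-Dawley rats (n = 5–7/group), minimally restrained and isolated, each with a thermistor probe inserted 7 cm and taped to the tail. Two baselines were taken 15 min apart, then sc injection (20% ethanol/20% emulphor/60% saline diluted with saline, 1.0 mL/kg). Temperature was read every 30 min for 3 h, then hourly to 6 h, as change from mean baseline.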

Test [9] has as its target Cannabinoid receptor 1 (Homo sapiens, UniProt P21554). Put plainly: Agonist activity at human CB1 receptor transfected in human U2OS cells assessed as beta-arrestin2-GFP aggregation after 40 mins. In kind it is cell-based.
In test [10] the test system is Rattus norvegicus. Put plainly: Antinociceptive activity in Sprague-Dawley rat assessed as increase in tail-flick latency period at 1 mg/kg, sc by tail-flick test. In kind it is functional, organism-based. Further details: dose 1 mg/kg. A digest of the protocol: as §2
Test [11] deals with Rattus norvegicus. Put plainly: Hypothermic effect in Sprague-Dawley rat assessed as decrease in core body temperature at 1 mg/kg, sc measured over 6 hrs. To be noted: route subcutaneous. In kind it is functional. The method, boiled down: as §3
Test [12] relates to Rattus norvegicus. Description: Hypothermic effect in sc dosed Sprague-Dawley rat assessed as decrease in core body temperature after 60 mins to 6 hrs. In kind it is functional, organism-based. A digest of the protocol: as §3

In general, Ki refers to a dissociation constant, usually derived from enzyme kinetics or from competition with a known ligand. A higher Ki goes with weaker binding. As a reminder, the EC50 is the concentration that produces a half-maximal response.

Sequence of Cannabinoid receptor 1 (Rattus norvegicus, UniProt P20272) (P20272 whole entry): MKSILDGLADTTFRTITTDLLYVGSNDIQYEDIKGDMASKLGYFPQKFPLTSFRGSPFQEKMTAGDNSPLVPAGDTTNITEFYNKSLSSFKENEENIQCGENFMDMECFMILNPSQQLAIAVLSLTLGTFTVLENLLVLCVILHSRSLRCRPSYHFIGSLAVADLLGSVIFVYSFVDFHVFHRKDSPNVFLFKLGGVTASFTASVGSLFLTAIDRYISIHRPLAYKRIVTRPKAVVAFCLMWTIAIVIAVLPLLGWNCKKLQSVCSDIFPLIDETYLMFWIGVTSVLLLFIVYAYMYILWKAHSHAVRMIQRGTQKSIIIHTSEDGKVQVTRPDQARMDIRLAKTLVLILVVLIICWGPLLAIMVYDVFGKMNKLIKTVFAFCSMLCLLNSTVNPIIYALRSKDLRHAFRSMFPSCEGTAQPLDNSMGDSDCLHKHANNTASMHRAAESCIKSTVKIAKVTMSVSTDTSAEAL
Sequence of Cannabinoid receptor 2 (Mus musculus, UniProt P47936) (P47936 whole entry): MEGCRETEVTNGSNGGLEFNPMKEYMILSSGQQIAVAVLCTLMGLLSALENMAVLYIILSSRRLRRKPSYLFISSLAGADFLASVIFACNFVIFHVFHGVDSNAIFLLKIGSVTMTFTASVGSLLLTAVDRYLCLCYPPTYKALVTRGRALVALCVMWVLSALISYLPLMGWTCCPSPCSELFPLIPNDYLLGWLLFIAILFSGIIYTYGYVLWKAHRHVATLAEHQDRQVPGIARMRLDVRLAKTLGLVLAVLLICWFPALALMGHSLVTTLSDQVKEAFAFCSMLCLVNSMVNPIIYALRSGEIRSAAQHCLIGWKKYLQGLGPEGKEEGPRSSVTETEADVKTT
Sequence of Cannabinoid receptor 1 (Homo sapiens, UniProt P21554) (P21554 whole entry): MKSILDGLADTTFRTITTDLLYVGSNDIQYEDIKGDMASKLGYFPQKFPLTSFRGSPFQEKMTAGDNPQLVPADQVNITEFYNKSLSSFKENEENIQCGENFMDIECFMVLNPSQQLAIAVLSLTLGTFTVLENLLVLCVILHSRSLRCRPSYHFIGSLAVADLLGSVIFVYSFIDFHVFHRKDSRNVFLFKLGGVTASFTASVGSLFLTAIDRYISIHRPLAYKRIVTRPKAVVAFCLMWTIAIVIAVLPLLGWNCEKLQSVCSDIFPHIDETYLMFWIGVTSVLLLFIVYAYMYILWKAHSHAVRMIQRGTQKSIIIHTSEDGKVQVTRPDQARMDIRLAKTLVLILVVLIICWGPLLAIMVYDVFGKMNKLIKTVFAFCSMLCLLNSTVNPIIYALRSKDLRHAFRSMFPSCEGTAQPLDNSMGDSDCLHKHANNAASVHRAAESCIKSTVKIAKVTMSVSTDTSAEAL
Sequence of Cannabinoid receptor 2 (Homo sapiens, UniProt P34972) (P34972 whole entry): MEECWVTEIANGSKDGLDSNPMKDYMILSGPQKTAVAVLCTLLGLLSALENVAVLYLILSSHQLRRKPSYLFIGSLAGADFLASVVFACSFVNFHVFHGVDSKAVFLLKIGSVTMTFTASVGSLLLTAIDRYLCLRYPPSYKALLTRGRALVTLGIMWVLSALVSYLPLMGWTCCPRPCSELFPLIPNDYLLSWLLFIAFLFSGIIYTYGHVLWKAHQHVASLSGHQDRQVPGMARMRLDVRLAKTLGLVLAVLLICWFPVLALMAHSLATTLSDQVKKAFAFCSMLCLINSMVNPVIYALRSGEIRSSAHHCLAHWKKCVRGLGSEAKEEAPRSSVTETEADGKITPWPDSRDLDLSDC

As to `CC1(C)Oc2cc(C34CC5CC(CC(C5)C3)C4)cc(O)c2[C@@H]2C[C@@H](C=O)CC[C@H]21`, the Ki was determined as 9 nM at Cannabinoid receptor 2 [1], 20.1 nM at Cannabinoid receptor 2 [4] and 48.2 nM on Cannabinoid receptor 1 [5]. The Ratio Ki in [2] worked out at 0.4; in test [3] it was 0.2.

Take `CC1=CC[C@@H]2[C@@H](C1)c1c(O)cc(C34CC5CC(CC(C5)C3)C4)cc1OC2(C)C`: the outcome with Rattus norvegicus [6] and with Rattus norvegicus [7] was Active. Besides, the result in the test with Rattus norvegicus [8] was inactive. Also, at Cannabinoid receptor 1 [9], the EC50 worked out at 1530 nM.

With `CC1(C)Oc2cc(C34CC5CC(CC(C5)C3)C4)cc(O)c2-c2cc(CO)ccc21`, the T in the test on Rattus norvegicus [8] worked out at 4.1 °C. In addition, at Cannabinoid receptor 1 [9], the EC50 amounted to 450 nM. Further, the Ki at Cannabinoid receptor 2 [1] turned out to be 46.7 nM; at Cannabinoid receptor 2 [4], 32.3 nM; on Cannabinoid receptor 1 [5], 2.1 nM. Moreover, the Ratio Ki in test [2] was determined as 15.4; in test [3], 22.2.

On to `Cc1ccc2c(c1)-c1c(O)cc(C34CC5CC(CC(C5)C3)C4)cc1OC2(C)C`, for which the Ki on Cannabinoid receptor 2 [1] came to 63.5 nM; at Cannabinoid receptor 2 [4] it was 42.2 nM; at Cannabinoid receptor 1 [5], 62 nM. The Ratio Ki in test [2] turned out to be 0.7; in test [3], 1.

Take `CC1(C)Oc2cc(C34CC5CC(CC(C5)C3)C4)cc(O)c2[C@@H]2C[C@H](O)CC[C@H]21`: the results for the Ki on Cannabinoid receptor 2 [1], at Cannabinoid receptor 2 [4] and at Cannabinoid receptor 1 [5] were 40.5 nM, 39.4 nM and 23.9 nM, respectively.

`CC1(C)Oc2cc(C34CC5CC(CC(C5)C3)C4)cc(O)c2[C@@H]2C[C@H](C=O)CC[C@H]21`: the figures for the Ki at Cannabinoid receptor 2 [1], on Cannabinoid receptor 2 [4] and at Cannabinoid receptor 1 [5] were 5.5 nM, 25.7 nM and 52.9 nM, respectively. For the same compound, the figures for the Ratio Ki in test [2] and in test [3] were 0.5 and 0.1, respectively.

For `COc1ccc2c(c1)-c1c(O)cc(C34CC5CC(CC(C5)C3)C4)cc1OC2(C)C`, the Ki is 338 nM at Cannabinoid receptor 2 [1], 950 nM at Cannabinoid receptor 2 [4] and 507 nM on Cannabinoid receptor 1 [5]. The figures for the Ratio Ki in [2] and in test [3] were 1.9 and 0.7, respectively.

As for `CC1(C)Oc2cc(C34CC5CC(CC(C5)C3)C4)cc(O)c2[C@@H]2C[C@@H](CC=O)CC[C@H]21`, the Ki at Cannabinoid receptor 2 [1] is 7.8 nM; on Cannabinoid receptor 2 [4], 8.1 nM; at Cannabinoid receptor 1 [5] it was 17.5 nM. The Ratio Ki in test [2] worked out at 0.5; in test [3] it was 0.4.

Take `CC(C)(C)C(=O)OCC1=CC[C@@H]2[C@@H](C1)c1c(O)cc(C34CC5CC(CC(C5)C3)C4)cc1OC2(C)C`: the Ki on Cannabinoid receptor 2 [1] was 49.2 nM; at Cannabinoid receptor 2 [4] it was 126 nM; on Cannabinoid receptor 1 [5], 16.5 nM. Also, the Ratio Ki in test [2] is 7.6; in [3], 3.

In the case of `CC1(C)Oc2cc(C34CC5CC(CC(C5)C3)C4)cc(O)c2[C@@H]2C[C@H](CI)CC[C@H]21`, the Ki on Cannabinoid receptor 2 [1] worked out at 262 nM; at Cannabinoid receptor 2 [4], 346 nM; at Cannabinoid receptor 1 [5] it was 241 nM. For the same compound, the Ratio Ki was found to be 1.4 in test [2] and 1.1 in test [3].

For the compound `CO/C=C\[C@@H]1CC[C@@H]2[C@@H](C1)c1c(O)cc(C34CC5CC(CC(C5)C3)C4)cc1OC2(C)C`, the Ki at Cannabinoid receptor 2 [1] was found to be 67.2 nM; on Cannabinoid receptor 2 [4], 90.3 nM; on Cannabinoid receptor 1 [5], 31 nM. Moreover, the Ratio Ki in test [2] was determined as 2.9; in test [3], 2.2.

Turning to `CC1(C)Oc2cc(C34CC5CC(CC(C5)C3)C4)cc(O)c2[C@@H]2CC(=O)CC[C@H]21`, the Ki is 338 nM at Cannabinoid receptor 2 [1] and 250 nM on Cannabinoid receptor 2 [4].

Take `CC1(C)Oc2cc(C34CC5CC(CC(C5)C3)C4)cc(O)c2[C@@H]2C[C@H](CC=O)CC[C@H]21`: the results for the inhibitory constant (Ki) on Cannabinoid receptor 2 [1], at Cannabinoid receptor 2 [4] and at Cannabinoid receptor 1 [5] were 11.2 nM, 34.3 nM and 13.2 nM, respectively. Further, the figures for the Ratio Ki in test [2] and in test [3] were 2.6 and 0.8, respectively.

Regarding `CC1(C)Oc2cc(C34CC5CC(CC(C5)C3)C4)cc(O)c2[C@@H]2C[C@H](CCO)CC[C@H]21`, the values for the Ki on Cannabinoid receptor 2 [1], on Cannabinoid receptor 2 [4] and at Cannabinoid receptor 1 [5] were 33.3 nM, 38.4 nM and 8.6 nM, respectively. Moreover, the Ratio Ki in test [2] came to 4.5; in test [3], 3.9.

As for `CC1(C)Oc2cc(C34CC5CC(CC(C5)C3)C4)cc(O)c2[C@@H]2C[C@@H](CCO)CC[C@H]21`, the Ki on Cannabinoid receptor 2 [1] came to 365 nM; on Cannabinoid receptor 2 [4], 21 nM; on Cannabinoid receptor 1 [5], 40.9 nM. Also, the Ratio Ki in test [2] stood at 0.5; in test [3], 8.9.

As to `CC1(C)Oc2cc(C34CC5CC(CC(C5)C3)C4)cc(O)c2[C@@H]2CC(CO)=CC[C@H]21`, the EC50 at Cannabinoid receptor 1 [9] was determined as 230 nM. Besides, the Ki at Cannabinoid receptor 2 [1] was 14 nM; at Cannabinoid receptor 2 [4], 10.6 nM; at Cannabinoid receptor 1 [5], 7.2 nM. Further, the Ratio Ki in [2] came to 1.5; in test [3], 1.9.

With `CC1(C)Oc2cc(C34CC5CC(CC(C5)C3)C4)cc(O)c2[C@@H]2C[C@H](CO)CC[C@H]21`, the outcome in the test on Rattus norvegicus [10] was Active. In the test on Rattus norvegicus [11], the T came out at 6.4 °C. Besides, on Cannabinoid receptor 1 [9], the EC50 stood at 96 nM. Moreover, the Activity entry with Rattus norvegicus [12] was “Dose-dependent effect”. For the same compound, the Ki at Cannabinoid receptor 2 [1] turned out to be 11.3 nM; at Cannabinoid receptor 2 [4], 12.1 nM; at Cannabinoid receptor 1 [5] it was 4.9 nM. In addition, the Ratio Ki stood at 2.5 in test [2] and 2.3 in test [3].

As for `CC1(C)Oc2cc(C34CC5CC(CC(C5)C3)C4)cc(O)c2[C@@H]2C[C@@H](CO)CC[C@H]21`, the figures for the Ki on Cannabinoid receptor 2 [1], at Cannabinoid receptor 2 [4] and at Cannabinoid receptor 1 [5] were 121 nM, 65.1 nM and 30.1 nM, respectively. The Ratio Ki was 2.2 in test [2] and 4 in test [3].

As for `CC1(C)Oc2cc(C34CC5CC(CC(C5)C3)C4)cc(O)c2[C@@H]2C[C@@H](O)CC[C@H]21`, the figures for the Ki on Cannabinoid receptor 2 [1], on Cannabinoid receptor 2 [4] and on Cannabinoid receptor 1 [5] were 672 nM, 255 nM and 146 nM, respectively.

For `CC1(C)Oc2cc(C34CC5CC(CC(C5)C3)C4)cc(O)c2[C@@H]2C[C@H](CC#N)CC[C@H]21`, the Ki worked out at 100 nM at Cannabinoid receptor 2 [1], 87 nM on Cannabinoid receptor 2 [4] and 48.7 nM at Cannabinoid receptor 1 [5]. Further, the Ratio Ki in [2] came out at 1.8; in test [3], 2.1.

For `CC1(C)Oc2cc(C34CC5CC(CC(C5)C3)C4)cc(O)c2-c2cc(O)ccc21`, the values for the Ki at Cannabinoid receptor 2 [1], at Cannabinoid receptor 2 [4] and on Cannabinoid receptor 1 [5] were 551 nM, 251 nM and 88.6 nM, respectively. For the same compound, the Ratio Ki worked out at 2.8 in [2] and 6.2 in test [3].
